Consider five compounds from PMC7805566 (Medicinal Chemistry Research, 2021).

One series relates to M. tuberculosis H37Rv. Put plainly: MIC against Mtb H37Rv, microplate alamar blue assay. Type of series: cell-based, Mycobacterium tuberculosis. As to conditions: for MIC: Mycobacterium tuberculosis, H37RV.
Series [1] can be described thus: In vivo pharmacokinetic profiles in male ICR mice. As to conditions: for AUC(0-t) / Cmax / Tmax / Vd / clearance / half-life / bioavailability: male, ICR, mouse, plasma; for bioavailability: oral. In outline: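 SPF male ICR mice (22–23 g), three per route. Oral 10 mg/kg (1.0 mg/mL in 0.5% carboxymethyl cellulose/0.5% Tween 80); i.v. 2 mg/kg (0.4 mg/mL in 20% HP-β-CD with 4 mol/L HCl). Plasma extracted 20:1 with acetonitrile containing internal standard; LC-MS/MS, C18, isocratic acetonitrile/water 80:20 with 0.1% formic acid. Non-compartmental parameters; F = (AUCp.o.×dosei.v.)/(AUCi.v.×dosep.o.).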

Series [2] in a line: Metabolic stability in liver microsomes. As to conditions: mouse and human liver microsomes, without NADPH. Type of series: in vitro ADME. In outline:
(§1)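 The test compound, taken from a 10 mM DMSO stock and diluted to 100 μM in DMSO, was added to mouse or human liver microsomes and preincubated at 37 °C for 5 min. The reaction was started with buffer/NADPH working solution (5 mM); samples without NADPH were the negative controls. Aliquots at 0 and 30 min were quenched with internal standard, centrifuged at 4 °C, and measured by LC-MS/MS.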
In general terms: Liver microsomes are vesicles of endoplasmic reticulum, rich in cytochrome P450 enzymes.

Series [3] is described as follows: Microsomal stability, mouse liver microsomes. Type of series: in vitro ADME. A digest of the protocol: as §1
Series [4] in a line: Microsomal stability, human liver microsomes. The class given is in vitro ADME. In outline:
as §1

For series [5] the following is noted: liver microsomes, previous reports ref 30; cited from earlier work.
Setting [6] is: Mouse (% remaining at 30 min) With NADPH, with NADPH.
Where [7] appears, read: Mouse (% remaining at 30 min) Without NADPH, without NADPH.
[8] abbreviates: Human (% remaining at 30 min) With NADPH, with NADPH.
The mark [9] stands for this setting: Human (% remaining at 30 min) Without NADPH, without NADPH.

≈ marks a conversion by molar mass, not a printed value.

As a reminder, the MIC is the lowest concentration found to suppress growth. Higher therefore signals a less susceptible organism. `N#Cc1cc(C(F)(F)F)cc2c(=O)nc(N3CCN(CC4CCCC4)CC3)sc12` [Compound 1c, 2-(4-(cyclopentylmethyl)piperazin-1-yl)-4-oxo-6-(trifluoromethyl)-4H-benzo[e][1,3]thiazine-8-carbonitrile] had an MIC with M. tuberculosis H37Rv of 0.2 µM (≈ 0.0845 µg/mL). This counts as sub-micromolar.

The term AUC(0-t) denotes the area under the concentration-time curve up to a stated or last time point. Low readings indicate less exposure, high ones more exposure. One may read the Cmax as the peak of the concentration-time curve. A word on the Tmax: it is the time at which the peak concentration occurs. What is called Vd is the apparent volume that relates the amount in the body to the concentration in plasma or blood. High values mean extensive tissue distribution, low ones confinement near the circulation. Broadly, the clearance is a measure of how efficiently the substance is removed, as volume per time. High values mean a high capacity for elimination, low ones a low capacity for elimination. For orientation: half-life means the time needed for the level to fall by half in the phase considered. For orientation: bioavailability means dose-corrected exposure relative to a reference, in per cent. A lower bioavailability goes with poor availability. Consider `N#Cc1cc(C(F)(F)F)cc2c(=O)nc(N3CCN(CC4CCCCC4)CC3)sc12` [Compound 1d, 2-(4-(cyclohexylmethyl)piperazin-1-yl)-4-oxo-6-(trifluoromethyl)-4H-benzo[e][1,3]thiazine-8-carbonitrile], for which the “increase in the volume of distribution (V) relative to macozinone” value in series [1] (i.v. dosing, mice) amounted to 2.0 fold. Further, in series [1] (iv, 2 mg/kg), the AUC(0-t) worked out at 445 ng·h/mL, the Cmax came out at 1340 ng/mL, the Tmax was determined as 1.98 min and the volume of distribution (Vd) was 11.3 L/kg. In series [1] (iv, 2 mg/kg), this compound had a clearance of 71.2 mL/min/kg and a half-life of 110 min. The same compound registered a bioavailability in series [1] (10 mg/kg) of 7.8%. Besides, in series [1] (po, 10 mg/kg), the area under the curve AUC(0-t) was determined as 174 ng·h/mL, the Cmax was determined as 110 ng/mL, the time of peak concentration (Tmax) came out at 15 min and the half-life is 104 min. For the same compound, the “decrease of oral bioavailability relative to macozinone” value in series [1] (mice) is given as “twofold”. In series [1] (oral dosing, male ICR mice), this compound showed a maximum plasma concentration of 240 nM. In addition, the “metabolism in the absence of NADPH (in words)” value in series [2] was “neither macozinone nor 1d were metabolized”. The same compound registered an MIC in the series with M. tuberculosis H37Rv of 0.13 µM (≈ 0.0567 µg/mL). The share remaining at 0.5 h, 1 µM in series [3] (setting [6]) worked out at 38.6%. Further, the fraction remaining at 0.5 h, 1 µM in series [3] (setting [7]) turned out to be 96.4%. Also, in series [4] (setting [8]), the amount remaining at 0.5 h, 1 µM came to 26.3%. Further, in series [4] (setting [9]), the fraction remaining at 0.5 h, 1 µM amounted to 102%. For the same compound, in the series with Vero cells, the “cytotoxicity (in words)” value is “no cytotoxicity”.

Consider `N#Cc1cc(C(F)(F)F)cc2c(=O)nc(N3CCN(CC4CCOC4)CC3)sc12` (centres unmarked) [Compound 1e, 4-Oxo-2-(4-((tetrahydrofuran-3-yl)methyl)piperazin-1-yl)-6-(trifluoromethyl)-4H-benzo[e][1,3]thiazine-8-carbonitrile], for which the “loss of potency relative to cyclopentyl methyl 1c” value with M. tuberculosis H37Rv (Mtb H37Rv MIC) is on record as 10 fold.

Regarding `N#Cc1cc(C(F)(F)F)cc2c(=O)nc(N3CCN(CC4COC4)CC3)sc12` [Compound 1f, 2-(4-(oxetan-3-ylmethyl)piperazin-1-yl)-4-oxo-6-(trifluoromethyl)-4H-benzo[e][1,3]thiazine-8-carbonitrile], in the series with M. tuberculosis H37Rv (Mtb H37Rv), the “antimycobacterial activity (in words)” value is “inactive”.

In the case of `O=c1nc(N2CCN(CC3CCCCC3)CC2)sc2c([N+](=O)[O-])cc(C(F)(F)F)cc12` [Macozinone, reference compound], in series [1] (iv, 2 mg/kg), the area under the curve AUC(0-t) turned out to be 423 ng·h/mL, the Cmax was found to be 1230 ng/mL, the Tmax worked out at 1.98 min and the Vd stood at 5.64 L/kg. In series [1] (iv, 2 mg/kg), this compound had a clearance of 75.8 mL/min/kg and a half-life of 51.6 min. For the same compound, the bioavailability in series [1] (10 mg/kg) was 16.7%. Also, in series [1] (po, 10 mg/kg), the AUC(0-t) is 354 ng·h/mL, the highest level (Cmax) was 251 ng/mL, the Tmax worked out at 15 min and the half-life is 101 min. Further, in series [5], the “half-life (metabolic stability)” value was 34 to 43 min. The “metabolism in the absence of NADPH (in words)” value in series [2] is on record as “neither macozinone nor 1d were metabolized”. In addition, the share remaining at 0.5 h, 1 µM in series [3] (setting [6]) is 50.7%. Moreover, the amount remaining at 0.5 h, 1 µM in series [3] (setting [7]) was found to be 102%. Moreover, the fraction remaining at 0.5 h, 1 µM in series [4] (setting [8]) was determined as 46.8%. The share remaining at 0.5 h, 1 µM in series [4] (setting [9]) is 101%.
